Published values collected from several papers.
Target: Inhibitor of nuclear factor kappa-B kinase subunit alpha (CHUK, Homo sapiens, UniProt O15111)
Sequence (O15111 1-745, as in one of the studies): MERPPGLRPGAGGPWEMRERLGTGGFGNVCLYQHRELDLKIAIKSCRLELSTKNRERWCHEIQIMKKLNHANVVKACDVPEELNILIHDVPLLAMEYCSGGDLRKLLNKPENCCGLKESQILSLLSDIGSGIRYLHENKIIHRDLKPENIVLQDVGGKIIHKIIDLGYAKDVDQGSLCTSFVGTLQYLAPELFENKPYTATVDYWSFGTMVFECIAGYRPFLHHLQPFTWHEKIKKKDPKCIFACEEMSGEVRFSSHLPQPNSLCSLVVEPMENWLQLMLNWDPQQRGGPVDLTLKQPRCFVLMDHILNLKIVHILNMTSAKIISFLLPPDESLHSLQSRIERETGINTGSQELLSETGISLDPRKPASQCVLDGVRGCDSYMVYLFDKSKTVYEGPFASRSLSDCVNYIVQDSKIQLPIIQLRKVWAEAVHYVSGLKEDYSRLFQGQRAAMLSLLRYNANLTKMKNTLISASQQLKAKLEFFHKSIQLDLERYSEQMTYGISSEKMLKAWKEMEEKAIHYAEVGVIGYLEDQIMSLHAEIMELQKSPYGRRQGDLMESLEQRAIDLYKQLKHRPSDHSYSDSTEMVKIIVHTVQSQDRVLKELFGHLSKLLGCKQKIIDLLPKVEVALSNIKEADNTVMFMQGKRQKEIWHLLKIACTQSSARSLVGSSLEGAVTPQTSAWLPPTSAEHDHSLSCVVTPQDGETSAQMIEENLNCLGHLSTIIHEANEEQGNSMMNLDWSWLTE

With `CSc1nc(C)c(-c2ccnc(Nc3ccc(N4CCOCC4)cc3)c2)[nH]1` the inhibition was 48.8% (enzyme activity, inhibitor; 10 µM).
`COc1cc(Cl)c(C(=O)N[C@@H](CN[C@H]2CC[C@@H](N)CC2)Cc2ccc(C#N)cc2)cc1-c1ccc(CN[C@H](C)c2ccc(C)cc2)o1` has a remaining activity of 95% (enzyme activity, inhibitor; 1 µM).
`CCN(CC)CCNC(=O)c1c(C)[nH]c(/C=C2\C(=O)Nc3ccc(F)cc32)c1C` gave an inhibition of 52% (enzyme activity, inhibitor; 10 µM).
`N#CCCc1ccc2c(c1)-c1[nH]c3ccc([N+](=O)[O-])cc3c1CC(=O)N2` has a remaining signal of 105% (cell-free assay; 0.5 µM).
For `O=C(Nc1cnn(-c2csc(C(=O)NC3COC3)c2)c1)Nc1c(F)cccc1Cl`, the remaining activity was 108% (enzyme activity, inhibitor; 5 µM).
`CN(C)c1ncnc(-c2ccc3nc(Nc4cc(CN5CCN(C(=O)CC(F)(F)F)CC5)ccn4)[nH]c3c2)c1Cl` gave a remaining binding of 69% (cell-free assay, competition with immobilised ligand; 1 µM).
With `CC(C)c1ccc(NC(=O)c2cccs2)c(-c2nc3ccccc3[nH]c2=O)c1` the activity vs control was 104% (enzyme activity, inhibitor; 1 µM).
With `CNCc1ccc(-c2cc(-c3nc(-c4ccc(S(=O)(=O)C(C)C)cc4)cnc3N)on2)cc1` the inhibition was 36% (enzyme activity, inhibitor; 2 µM).
`CNC(=O)c1cc(Oc2ccc(NC(=O)Nc3ccc(Cl)c(C(F)(F)F)c3)cc2)ccn1` has an inhibition of -10% (enzyme activity, inhibitor; 0.3 µM).
`CN(C(=O)c1ccccc1)c1cc(N(C)c2ccc3c(c2)CCc2ccc(C(=O)NCCN4CCOCC4)cc2C3=O)ccc1F` gave a remaining binding of 100% (cell-free assay, competition with immobilised ligand; 1 µM).
With `CCCOc1ccc(OC)c(F)c1C(=O)c1ccc(C(=O)N[C@@H]2CNC[C@H]2NC(=O)c2ccc3[nH]ncc3c2)cc1` the remaining activity was 83% (enzyme activity, inhibitor; 10 µM).
With `CC/C(=N\NC(=O)NCc1cccc(O)c1)c1ccc(O)c(C)c1O` the inhibition was 0.7% (enzyme activity, inhibitor; 0.1 µM).
The remaining activity of `Cc1cnc(NC2CCOCC2)nc1-n1cnc(C(=O)NC(CN)c2cc(F)cc(Cl)c2)c1` (stereo not drawn) is reported as 92% (enzyme activity, inhibitor, radiometric; 1 µM).
`Cc1ccc(Nc2nccc(N(C)c3ccc4c(C)n(C)nc4c3)n2)cc1S(N)(=O)=O` gave a remaining signal of 99.4% (cell-free assay, inhibitor; 0.5 µM).
The remaining binding of `CN([C@@H]1CCc2c(CC(=O)O)c3ccccc3n2C1)S(=O)(=O)c1ccc(F)cc1` is reported as 100% (cell-free assay, competition with immobilised ligand; 1 µM).
`COc1cccc2c(NCc3ccccc3)nc(-n3c(N)nc4ccccc43)nc12` gave an inhibition of 8.5% (target engagement in cells, inhibitor, chemoproteomics; 20 mM).
For `Cc1c(C(=O)O)cc(-c2ccc(C3CCNCC3)cc2)c2ccc(-c3ccc(C(F)(F)F)cc3)cc12`, the remaining binding was 98% (cell-free assay, competition with immobilised ligand; 1 µM).
For `Nc1ncnc2occ(-c3ccc(NC(=O)Nc4cc(C(F)(F)F)ccc4F)cc3)c12`, the remaining activity was 0% (enzyme activity, inhibitor; 20 µM).
For `O=C(NCc1ncc(C(F)(F)F)cc1Cl)c1ccc2c(c1)C1(CCS(=O)(=O)CC1)[C@H](C1CC1)N2S(=O)(=O)c1ccc(F)cc1`, the remaining binding was 77% (cell-free assay, competition with immobilised ligand; 1 µM).
`Cc1cc(NC(=O)c2cccc3cc(-c4cccc5[nH]nc(N)c45)ccc23)ccc1F` gave an activity vs control of 127% (enzyme activity, inhibitor; 0.1 µM).
`CCC(=O)N[C@@H]1CC[C@H](C(=O)N(C)c2ccc(-c3nc4ccccc4o3)cc2)C1` gave a remaining binding of 100% (cell-free assay, competition with immobilised ligand; 1 µM).
`C#Cc1cccc(Nc2ncnc3cc(OCCOC)c(OCCOC)cc23)c1` has a remaining signal of 94.2% (cell-free assay; 0.5 µM).
With `CC(=O)C1=C(C)N(c2cccc(C(F)(F)F)c2)C(=O)N[C@@H]1c1ccc(C#N)nc1` the remaining binding was 100% (cell-free assay, competition with immobilised ligand; 1 µM).
`CC(C)(C)c1nc2c(s1)c1nc(N)ncc1c1ccc(NS(=O)(=O)c3c(F)cccc3F)c(F)c12` gave a remaining activity of 88% (enzyme activity, inhibitor, radiometric; 1 µM).
